Experimental data: ChEMBL document CHEMBL1139466, “Novel tetralone-derived retinoic acid metabolism blocking agents: synthesis and in vitro evaluation with liver microsomal and MCF-7 CYP26A1 cell assays” (J Med Chem, 2005)
Activity calls are given as the source filed them. The calls are words filed in the database; no cut-off is given here.

Assays:
Liver microsomes = experiment: Inhibition of all-trans retinoic acid metabolism in rat liver microsomes; assay type: functional, Microsome
Procedure, shortened: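 Rat liver microsomes incubated with [11,12-3H]-atRA (diluted in unlabeled atRA), inhibitor in acetonitrile, NADPH and 50 mM phosphate buffer pH 7.4, duplicate tubes, 30 min at 37 °C with shaking. Extract evaporated and metabolites resolved by C18 radio-HPLC (acetonitrile/1% ammonium acetate/acetic acid 75:25:0.1). IC50 is the average of two experiments.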

Cytochrome P450 26A1 = target: T1, Cytochrome P450 26A1 (Homo sapiens, UniProt O43174); experiment: Inhibition of CYP26A1 in human MCF7 cells assessed as all-trans retinoic acid metabolism; assay type: ADME, cell-based
T1 sequence (O43174 whole entry): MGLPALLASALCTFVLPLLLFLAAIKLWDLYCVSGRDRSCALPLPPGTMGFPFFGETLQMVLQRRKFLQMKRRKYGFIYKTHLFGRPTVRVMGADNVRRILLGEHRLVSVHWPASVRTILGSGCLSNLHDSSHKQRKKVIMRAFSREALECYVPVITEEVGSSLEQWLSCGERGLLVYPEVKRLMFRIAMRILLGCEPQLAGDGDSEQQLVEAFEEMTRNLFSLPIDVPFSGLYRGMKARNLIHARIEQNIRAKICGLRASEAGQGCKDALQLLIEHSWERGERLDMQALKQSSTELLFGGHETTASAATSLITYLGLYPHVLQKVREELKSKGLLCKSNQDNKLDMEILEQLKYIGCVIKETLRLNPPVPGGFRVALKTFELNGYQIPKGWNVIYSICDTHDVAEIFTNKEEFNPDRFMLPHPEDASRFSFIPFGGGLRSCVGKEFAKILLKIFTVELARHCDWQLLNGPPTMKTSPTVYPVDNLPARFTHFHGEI
Procedure, shortened: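 Seeded 2.5 × 10^5 per well and allowed 24 h to adhere, then washed with PBS. Fresh medium with inhibitor in acetonitrile plus atRA (final 1 × 10^-7 M, 0.1 μCi [3H]-atRA), 9 h at 37 °C in the dark, duplicate. Stopped with 1% acetic acid. Metabolites separated by radio-HPLC on C18. IC50 is the average of two experiments.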

| IC50 (Liver microsomes) | IC50 (Cytochrome P450 26A1) | SMILES | Activity (Liver microsomes; Microsome) |
| --- | --- | --- | --- |
| 17.6 µM | 43 µM | Nc1ccc(CC2CCc3cc(O)ccc3C2=O)cc1 (single isomer, unassigned; (+)) |  |
| 10.2 µM | 39 µM | Nc1ccc(CC2CCc3cc(O)ccc3C2=O)cc1 (single isomer, unassigned; (-)) |  |
| 2.4 µM | 20 µM | O=C1/C(=C/c2ccccc2Br)CCc2cc(O)ccc21 |  |
| > 20 µM | 9 µM | O=C1/C(=C/c2ccc(O)cc2)CCc2cc(O)ccc21 |  |
| 2.2 µM | 25 µM | COc1ccc2c(c1)CCC(Cc1ccc(O)cc1)C2 (configuration not stated) |  |
| 1.5 µM | 20 µM | O=C1c2ccc(O)cc2CCC1Cc1ccc(O)cc1 (configuration not stated) |  |
| 0.8 µM | 10 µM | O=C1c2ccc(O)cc2CCC1Cc1ccc(-c2ccccc2)cc1 (configuration not stated) |  |
| > 20 µM | 50 µM | O=C1/C(=C/c2ccc(-c3ccccc3)cc2)CCc2cc(O)ccc21 |  |
| 1.2 µM | 25 µM | CN(C)c1ccc(CC2CCc3cc(O)ccc3C2=O)cc1 (configuration not stated) |  |
| 0.5 µM | 10 µM | O=C1c2ccc(O)cc2CCC1Cc1ccccc1-c1ccccc1 (configuration not stated) |  |
| 0.4 µM | 5 µM | COc1ccc2c(c1)CCC(Cc1ccc(O)cc1)C2=O (configuration not stated) |  |
| > 20 µM | 20 µM | O=C1/C(=C/c2ccccc2-c2ccccc2)CCc2cc(O)ccc21 |  |
| 1.8 µM | 20 µM | COc1ccc2c(c1)CCC(Cc1ccccc1C)C2=O (configuration not stated) |  |

Continued, compound first:

| SMILES | IC50 (Liver microsomes) | IC50 (Cytochrome P450 26A1) | Activity (Liver microsomes; Microsome) |
| --- | --- | --- | --- |
| COc1ccc2c(c1)CC/C(=C\c1ccccc1C)C2=O | > 20 µM | 20 µM |  |
| CCC(CC)[C@H](c1ccc(Nc2nc3ccccc3s2)cc1)n1cncn1 | 9 µM | 0.005 µM |  |
| COc1ccc2c(c1)CC/C(=C\c1cc(C(F)(F)F)ccc1C(F)(F)F)C2=O | > 20 µM | 50 µM |  |
| COc1ccc2c(c1)CC/C(=C\c1ccc(O)cc1)C2=O | > 20 µM | 7 µM |  |
| CN(C)c1ccc(/C=C2\CCc3cc(O)ccc3C2=O)cc1 | > 20 µM | 50 µM |  |
| Clc1cccc(C(c2ccc3[nH]cnc3c2)n2ccnc2)c1 (configuration not stated) |  |  | Active |
| COc1ccc2c(c1)CCC(Cc1cc(C(F)(F)F)ccc1C(F)(F)F)C2=O (configuration not stated) | 18 µM | 50 µM |  |
| CC(=O)N1CCN(c2ccc(OCC3COC(Cn4ccnc4)(c4ccc(Cl)cc4Cl)O3)cc2)CC1 (configuration not stated) [KETOCONAZOLE] | 18 µM |  |  |
| COc1ccc2c(c1)CC/C(=C\c1ccccc1Br)C2=O | > 20 µM | 9 µM |  |
